Measured values from ChEMBL document CHEMBL1158804, “Lupane triterpenoids from Maytenus species” (J Nat Prod, 2005).
Converted amounts (≈) assume the structure as drawn. The source made the active and inactive calls. The calls are words filed in the database; no cut-off is given here.

Tests used:
HeLa = assay: Cytotoxicity against human HeLa cells after 48 hrs by MTT assay; assay type: functional, cell-based
Outline: (§1)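 Monolayers are cultured in DMEM with 5% fetal calf serum and 1% penicillin-streptomycin at 37 °C, 5% CO2 and 90% humidity. Exponentially growing cells (2 × 10^4 cells/well) are exposed to a range of compound concentrations for 48 h at 37 °C. Viability is read by colorimetric MTT reduction.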

Bacillus subtilis [1] = assay: Antibacterial activity against Bacillus subtilis CECT 39 by broth microdilution method; assay type: functional
Outline: (§2)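 Compounds are dissolved in DMSO. The minimal inhibitory concentration is estimated by broth microdilution.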

HEp-2 = assay: Cytotoxicity against human Hep2 cells after 48 hrs by MTT assay; assay type: functional, cell-based; details: HEp-2, 48 h; outline: as §1
Bacillus cereus [2] = assay: Antibacterial activity against Bacillus cereus CECT 496 by broth microdilution method; assay type: functional; outline: as §2
Vero = assay: Cytotoxicity against african green monkey Vero cells after 48 hrs by MTT assay; assay type: cell-based; details: Chlorocebus sabaeus; outline: as §1
Bacillus pumilus [3] = assay: Antibacterial activity against Bacillus pumilus CECT 29 by broth microdilution method; assay type: functional; outline: as §2
Pseudomonas aeruginosa = assay: Antibacterial activity against Pseudomonas aeruginosa AK 958 up to 40 ug/mL by broth microdilution method; assay type: functional, organism-based; outline: as §2
[4] = test system: Mycolicibacterium smegmatis; assay: Antibacterial activity against Mycobacterium smegmatis CECT 3032 up to 40 ug/mL by broth microdilution method; assay type: functional, organism-based; outline: as §2
Enterococcus faecalis = assay: Antibacterial activity against Enterococcus faecalis CECT 795 up to 40 ug/mL by broth microdilution method; assay type: functional, organism-based; outline: as §2
Candida albicans = assay: Antifungal activity against Candida albicans UBC1 up to 40 ug/mL by broth microdilution method; assay type: functional, organism-based
Outline: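 The yeast is grown on Sabouraud agar at 37 °C. Compounds are dissolved in DMSO, and the minimal inhibitory concentration is estimated by broth microdilution.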

Priestia megaterium = assay: Antibacterial activity against Bacillus megaterium CECT 44 up to 40 ug/mL by broth microdilution method; assay type: functional, organism-based; outline: as §2
Bacillus pumilus [5] = assay: Antibacterial activity against Bacillus pumilus CECT 29 up to 40 ug/mL by broth microdilution method; assay type: functional, organism-based; outline: as §2
Bacillus cereus [6] = assay: Antibacterial activity against Bacillus cereus CECT 496 up to 40 ug/mL by broth microdilution method; assay type: functional, organism-based; outline: as §2
Escherichia coli = assay: Antibacterial activity against Escherichia coli CECT 99 up to 40 ug/mL by broth microdilution method; assay type: functional, organism-based; outline: as §2
[7] = test system: Staphylococcus saprophyticus; assay: Antibacterial activity against Staphylococcus saprophyticus CECT 235 up to 40 ug/mL by broth microdilution method; assay type: functional, organism-based; outline: as §2
Proteus mirabilis = assay: Antibacterial activity against Proteus mirabilis CECT170 up to 40 ug/mL by broth microdilution method; assay type: functional, organism-based; outline: as §2
Staphylococcus aureus = assay: Antibacterial activity against Staphylococcus aureus ATCC 6538 up to 40 ug/mL by broth microdilution method; assay type: functional, organism-based; outline: as §2
Salmonella = assay: Antibacterial activity against Salmonella sp. CECT 456 up to 40 ug/mL by broth microdilution method; assay type: functional, organism-based; outline: as §2
[8] = test system: Staphylococcus epidermidis; assay: Antibacterial activity against Staphylococcus epidermidis CECT 232 up to 40 ug/mL by broth microdilution method; assay type: functional, organism-based; outline: as §2
Bacillus subtilis [9] = assay: Antibacterial activity against Bacillus subtilis CECT 39 up to 40 ug/mL by broth microdilution method; assay type: functional, organism-based; outline: as §2

MIC (Bacillus subtilis [1]) [µg/mL]	MIC (Bacillus cereus [2]) [µg/mL]	MIC (Bacillus pumilus [3]) [µg/mL]	SMILES	IC50 (HeLa) [µg/mL]	IC50 (HEp-2) [µg/mL]	IC50 (Vero) [µg/mL]	Activity (Pseudomonas aeruginosa)	Activity [4]	Activity (Enterococcus faecalis)	Activity (Candida albicans)	Activity (Priestia megaterium)	Activity (Bacillus pumilus [5])	Activity (Bacillus cereus [6])	Activity (Escherichia coli)	Activity [7]	Activity (Proteus mirabilis)	Activity (Staphylococcus aureus)	Activity (Salmonella)	Activity [8]	Activity (Bacillus subtilis [9])
35 (≈ 74.4 µM)	25 (≈ 53.1 µM)	20 (≈ 42.5 µM)	C=C(C)[C@@H]1CC[C@]2(C(=O)O)CC[C@]3(C)[C@@H](CC[C@@H]4[C@@]5(C)CCC(=O)C(C)(C)[C@@H]5[C@H](O)C[C@]43C)[C@@H]12	> 10	> 10	> 10	–	–	–	–	–	–	–	–	–	–	–	–	–	–
–	–	–	CC(=O)[C@@H]1CC[C@]2(CO)CC[C@]3(C)[C@@H](CC[C@@H]4[C@@]5(C)CC[C@H](O)C(C)(C)[C@@H]5CC[C@]43C)[C@@H]12 [MESSAGENIN]	> 10	> 10	> 10	inactive	inactive	inactive	inactive	inactive	inactive	inactive	inactive	inactive	inactive	inactive	inactive	inactive	inactive
–	–	–	C=C(C)[C@@H]1CC[C@]2(C)CC[C@]3(C)[C@@H](C[C@@H](O)[C@@H]4[C@@]5(C)[C@H](O)C[C@H](O)C(C)(C)[C@@H]5CC[C@]43C)[C@@H]12 [NEPETICIN]	< 10	< 10	< 10	inactive	inactive	inactive	inactive	inactive	inactive	inactive	inactive	inactive	inactive	inactive	inactive	inactive	inactive
–	–	–	C=C(C)[C@@H]1CC[C@@]2(C)[C@H]1[C@@H]1CC[C@@H]3[C@@]4(C)CCC(=O)C(C)(C)[C@@H]4[C@H](O)C[C@@]3(C)[C@]1(C)C[C@@H]2O [RESINONE]	> 10	> 10	> 10	inactive	inactive	inactive	inactive	inactive	inactive	inactive	inactive	inactive	inactive	inactive	inactive	inactive	inactive
–	–	–	C=C(C)[C@@H]1CC[C@]2(C)CC[C@]3(C)[C@@H](C[C@@H](O)[C@@H]4[C@@]5(C)CCC(=O)C(C)(C)[C@@H]5CC[C@]43C)[C@@H]12 [RIGIDENOL]	> 10	> 10	> 10	inactive	inactive	inactive	inactive	inactive	inactive	inactive	inactive	inactive	inactive	inactive	inactive	inactive	inactive
